Screens: PubChem, several laboratories
HSV augment: enhancers of HSV replication in host cells, fold increase, host cell viability. HSV replication augmentation in cells. maximum fold increase. 220,000 tested, 0.005% active; in the data active means maximum fold increase above about 1.5; tested in PC3 cells
MT stabilizer: microtubule stabilizers in HeLa cells, primary screen, imaging, high-content imaging; HeLa tubulin immunostaining HCS, 24 h; share of cells brighter than vehicle mean+2SD; % tubulin-high responders, % at 10 µM; AID 2205, 2009; 200,000 tested, 0.83% active;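 active means plate Z-score above 3 for both tubulin-high and condensed-nucleus cell shares, with cell loss under 80%, at 10 µM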;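 further: anti alpha tubulin signal scored within the nucleus-defined area of each cell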
b-catenin transl: modulators of beta-catenin nuclear translocation, primary screen, imaging, HeLa cells, immunofluorescence, high-content; nuclear translocation activity, % at 5 µM; 190,000 tested, 0.3% active;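 active means nuclear translocation activity above 50% at 5 µM, with a well cell count of 50 or more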;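 further: per-cell ratio of nuclear to cytoplasmic median beta-catenin stain intensity; plate controls were DMSO negative control for no effect and GSK-3 inhibitor IX positive control for full effect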
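Technique: fluorescence imaging of beta-catenin antibody stain plus DAPI / Material: human HeLa cell line / Incubation: compound treatment 24 h, 37°C, 5% CO2 / Read-out basis: % activation of per-cell nuclear versus cytoplasmic median beta-catenin signal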
Dynein cargo inh: inhibitors of GR-EGFP nuclear translocation, primary screen, dynein cargo transport inhibitor project, imaging, high-content, 3617.4 mouse cells; z-score, hits read low; AID 1381, 2008; test concentration mostly 20 µM; stimulated with dexamethasone, 1 µM; stronger effect = lower value; 220,000 tested, 0.47% active;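 active means plate z-score of nuclear minus cytoplasmic receptor signal below a set negative limit, without overly bright fluorescence or cell loss, cut at about -3.5 in these data, passing the limit was not always enough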;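 further: z-score of nuclear minus cytoplasmic ring GR-EGFP intensity difference per well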
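Also added: dexamethasone, 1.0 µM final. Medium: tet-free, stripped-serum medium. Detection: fixed, Hoechst-stained cells imaged at 10x for EGFP. Read-out: nuclear-to-cytoplasmic GR-EGFP distribution per well. Times: induction 48 h, compound 1 h, agonist 30 min.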
Lmaj promast: Leishmania major promastigote growth inhibition, primary screen; inhibition, % at 10 µM; 200,000 tested, 9% active; Leishmania major promastigotes, resazurin fluorescence viability; in the data active means inhibition above about 50%;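 further: promastigotes grown with compound for 44 hours at 28 °C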
Numbers without * were called inactive; i = inactive; / = no result given. A selection: hits, their analogues and other compounds. The true share with any hit is near 8.9%.

SMILES | HSV augment | MT stabilizer | b-catenin transl | Dynein cargo inh | Lmaj promast
CCCCCCC(=O)Nc1nc(C)c(-c2csc(Nc3cc(OC)ccc3OC)n2)s1 | i | 3 | 1 | 0.2 | 71*
O=C(c1ccc(-c2ccccc2)c(F)c1)C1CCCN(C(=O)c2cncs2)C1 (centres undefined) | i | 4 | 0 | 0.15 | 35
O=c1[nH]c(SCc2ccc(F)cc2)nc2c1cnn2-c1ccc(F)cc1 | i | 5 | -3 | -0.32 | -1
COc1ccc(CCNC(=O)CN2CCN(c3cccc(Cl)c3)CC2)cc1OC | i | 1 | 0 | -0.47 | 45
COc1ccc(/C=C2\SC(=S)N(CCCC(=O)Nc3ccccn3)C2=O)cc1OC | i | 1 | -1 | 1.7 | 63*
O=C(C1=C[C@@H](c2ccc(Br)cc2)C[C@@H](OCc2ccc(CO)cc2)O1)N1CCN(Cc2ccc3c(c2)OCO3)CC1 | i | 9 | -2 | -0.68 | 56*
O=C(Nc1ccc(Cl)cc1)N(Cc1cccnc1)Cc1ccco1 | i | 3 | / | 0.23 | 92*
O=C(c1ccccc1F)N1CCN(CC2CC3C=CC2C3)CC1 (centres undefined) | i | 2 | -6 | -0.32 | 59*
O=C(O)c1cccc(NC2=Nc3cccc4cccc2c34)c1 | i | / | 0 | -0.59 | /
CCN1C(=O)c2cccc3c(NC(=O)c4ccc(OC)c(OC)c4)ccc1c23 | i | 2 | -4 | -0.65 | 100*
CCC(NS(=O)(=O)c1ccc(C)cc1)C(=O)N1CCC2(O)CCCCC2C1 (centres undefined) | i | 3 | / | -0.58 | -7
COc1ccc(-c2cc(C(F)(F)F)nc(-n3cncn3)n2)cc1 | i | 1 | / | 0.035 | 9
O=C(CCc1ccccc1)Nc1ccc2c(c1)OCCO2 | i | 4 | -2 | 1.2 | -3
Oc1ccccc1N=Cc1sc2ccccc2c1Cl | i | 4 | 3 | 0.17 | 57*
CN(C)CCOc1ccc(C(C)(C)c2ccccc2)cc1 | i | 4 | 0 | 0.11 | 72*
O=C(CCC(=O)c1ccc(F)cc1)Nc1cccc(S(=O)(=O)Nc2cccc(Cl)c2)c1 | i | 1 | -2 | 0.85 | 69*
CCOC(CCn1c(SCc2ccc([N+](=O)[O-])cc2)nc2ccccc2c1=O)OCC | i | 1 | -3 | 0.83 | 51*
COc1ccccc1NC(=O)Cc1csc(NC(=S)Nc2ccc(C)cc2)n1 | i | 4 | 5 | 0.13 | 19
Cc1sc(NC(=O)CN2CCOCC2)nc1-c1ccc2c(c1)CCN2S(=O)(=O)c1ccccc1 | i | 2 | 0 | -0.033 | 97*
C=C(C)C1CC=C(C)/C(=N/NC(=O)CNc2ccc(OCC)cc2)C1 (centres undefined) | i | 3 | 0 | -0.48 | 100*
O=C1CCC(=O)N1c1ccc(NCc2ccccc2Cl)c([N+](=O)[O-])c1 | i | 3 | -2 | 0.88 | 67*
Fc1cccc(C2NN=C(c3ccccc3)S2)c1 (centres undefined) | i | 4 | -2 | -0.37 | -5
CCCCNC(=O)CCC(=O)Nc1ccc2nc(N3CCN(C)CC3)cc(C)c2c1 | i | 1 | -3 | 0.19 | 1
Cn1nc(-c2ccc(N3CCCCC3)c(NC(=O)c3ccco3)c2)c2ccccc2c1=O | i | 1 | 0 | 0.095 | 56*
CCCNC(=O)COc1cccc(C(=O)NCc2ccccc2)c1 | i | 2 | / | 0.56 | -6
SMILES | HSV augment | MT stabilizer | b-catenin transl | Dynein cargo inh | Lmaj promast
COc1cccc(CNC(=O)CCS(=O)(=O)c2cccs2)c1 | i | 3 | -1 | 1.1 | -2
COc1cc(C)c(Cl)cc1S(=O)(=O)n1cnc(C)c1 | i | 2 | / | 0.31 | 89*
COc1ccc(-n2nc3c(c2NC(=O)c2ccc(S(=O)(=O)N4CCOCC4)cc2)CS(=O)C3)cc1 (centres undefined) | i | 5 | -1 | -0.096 | -2
C/C(=N\Nc1ccc(F)cc1)c1ccncc1 | i | 3 | 0 | -0.037 | 84*
CC(C)(C)OC(=O)N1CCC[C@H]1C(=O)N/N=C/c1cccc2cccnc12 | i | / | -3 | -0.25 | /
CCOC(=O)c1sc(NC(=O)C(OC(C)=O)c2ccccc2)nc1C (centres undefined) | i | 5 | -1 | -0.12 | 44
Cc1ccc(-c2ccc(/C=N/N=C3/NC(=O)C(CC(=O)O)S3)o2)c([N+](=O)[O-])c1 (centres undefined) | i | 2 | 2 | 0.55 | 100*
C=CCc1ccc(OCCOCCNCCOC)c(OC)c1 | i | 4 | -2 | 0.65 | 99*
CNc1ccc(Cl)cc1C(N)=O | i | / | -1 | 0.078 | /
Nc1nc2ccccc2nc1N1CCCC1 | i | 2 | / | -0.9 | -6
Cn1cc(CN2CCCC(C(=O)c3ccc(-c4ccccc4)cc3)C2)cn1 (centres undefined) | i | 1 | -2 | -0.8 | 91*
COCCn1nnnc1SCC(=O)c1ccccc1 | i | 3 | -4 | -1.4 | -8
CC(=O)c1cccc(CN2CCN(Cc3ccc(F)cc3)C(CCO)C2)c1 (centres undefined) | i | 3 | -2 | -0.81 | 87*
Cc1ccc2nc(NCCCN3CCOCC3)c(C=NCCCN3CCOCC3)c(=O)n2c1 | i | 3 | -1 | 0.099 | 79*
O=C(NCCN1CCN(c2ccccc2)CC1)c1cccn2c(=O)c3ccccc3nc12 | i | 4 | -1 | 0.7 | 3
CCN1CCc2c(sc(NC(=O)c3ccc(S(=O)(=O)N4CCOCC4)cc3)c2C(N)=O)C1 | i | 2 | 0 | -0.14 | 1
Cn1c(N)c(C(=O)c2ccccc2)c(=O)n(C)c1=O | i | 1 | -6 | 1.4 | 5
CC1=NNC(=O)/C1=C\c1cn(-c2ccccc2)nc1-c1ccc(Cl)cc1 | i | 79 | 1 | 0.44 | 101*
Cc1ccccc1OCCNCC(C)O (centres undefined) | i | 2 | -2 | 0.27 | -4
CCCCC(c1nnnn1CC1CCCO1)N1CCN(c2cc(Cl)ccc2C)CC1 (centres undefined) | i | 2 | -1 | -0.38 | 44
Cc1occc1-c1nnc(SCC(=O)Nc2ccccc2)n1CCc1ccccc1 | i | 2 | / | -1.1 | 66*
CSc1ccc(C2c3[nH]c4ccccc4c3CCN2C(=O)c2cc(C)n(C)n2)cc1 (centres undefined) | i | 2 | 2 | -0.89 | 43
O=C(CN(c1ccc(F)cc1)S(=O)(=O)c1ccccc1)Nc1ccccc1C(=O)O | i | 2 | -4 | 1.1 | 1
COc1ccc(C2=NN(C(N)=S)C(c3ccccc3)C2)cc1 (centres undefined) | i | 2 | -2 | 1.5 | 11
